Source: ChEMBL document CHEMBL4011602, “Xanthine oxidase inhibitory activity of nicotino/isonicotinohydrazides: A systematic approach from in vitro, in silico to in vivo studies” (Bioorg Med Chem, 2017)

Experiments:
[1] = molecular target: T1, Xanthine dehydrogenase/oxidase (Bos taurus, UniProt P80457); assay: Inhibition of bovine xanthine oxidase using xanthine as substrate preincubated for 10 mins followed by substrate addition measured for 15 mins by spectrophotometric method
[2] = molecular target: T1, Xanthine dehydrogenase/oxidase; assay: Competitive inhibition of bovine xanthine oxidase using varying levels of xanthine as substrate preincubated for 10 mins followed by substrate addition measured for 15 mins by Lineweaver-Burk plot/Dixon plot analysis
In short: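 Run like the inhibition assay: XO (0.003 units/well) in 50 mM phosphate buffer pH 7.4, inhibitor in 90% DMSO, preincubated 10 min at 30 °C. Varied inhibitor and xanthine concentrations (0.0375, 0.075, 0.15, 0.300 mM), absorbance change at 295 nm over 15 min.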

Rattus norvegicus [3] = assay: In vivo inhibition of xanthine oxidase in Wistar rat assessed as peak area of 6-MP at 50 mg/kg, ip using 6-mercaptopurine as substrate after 6 hrs by UPLC method (reference value: 7.3 mAU); assay type: functional
Rattus norvegicus [4] = assay: In vivo inhibition of xanthine oxidase in Wistar rat at 50 mg/kg, ip using 6-mercaptopurine as substrate after 6 hrs by UPLC method relative to control; assay type: functional
Rattus norvegicus [5] = assay: In vivo inhibition of xanthine oxidase in Wistar rat assessed as retention time of 6-MP at 50 mg/kg, ip using 6-mercaptopurine as substrate after 6 hrs by UPLC method (reference value: 4.912 min); assay type: functional, organism-based
[6] = molecular target: Xanthine dehydrogenase/oxidase (Bos taurus) (UniProt P80457)
Xanthine dehydrogenase/oxidase (Bos taurus), sequence (P80457 whole entry, looked up): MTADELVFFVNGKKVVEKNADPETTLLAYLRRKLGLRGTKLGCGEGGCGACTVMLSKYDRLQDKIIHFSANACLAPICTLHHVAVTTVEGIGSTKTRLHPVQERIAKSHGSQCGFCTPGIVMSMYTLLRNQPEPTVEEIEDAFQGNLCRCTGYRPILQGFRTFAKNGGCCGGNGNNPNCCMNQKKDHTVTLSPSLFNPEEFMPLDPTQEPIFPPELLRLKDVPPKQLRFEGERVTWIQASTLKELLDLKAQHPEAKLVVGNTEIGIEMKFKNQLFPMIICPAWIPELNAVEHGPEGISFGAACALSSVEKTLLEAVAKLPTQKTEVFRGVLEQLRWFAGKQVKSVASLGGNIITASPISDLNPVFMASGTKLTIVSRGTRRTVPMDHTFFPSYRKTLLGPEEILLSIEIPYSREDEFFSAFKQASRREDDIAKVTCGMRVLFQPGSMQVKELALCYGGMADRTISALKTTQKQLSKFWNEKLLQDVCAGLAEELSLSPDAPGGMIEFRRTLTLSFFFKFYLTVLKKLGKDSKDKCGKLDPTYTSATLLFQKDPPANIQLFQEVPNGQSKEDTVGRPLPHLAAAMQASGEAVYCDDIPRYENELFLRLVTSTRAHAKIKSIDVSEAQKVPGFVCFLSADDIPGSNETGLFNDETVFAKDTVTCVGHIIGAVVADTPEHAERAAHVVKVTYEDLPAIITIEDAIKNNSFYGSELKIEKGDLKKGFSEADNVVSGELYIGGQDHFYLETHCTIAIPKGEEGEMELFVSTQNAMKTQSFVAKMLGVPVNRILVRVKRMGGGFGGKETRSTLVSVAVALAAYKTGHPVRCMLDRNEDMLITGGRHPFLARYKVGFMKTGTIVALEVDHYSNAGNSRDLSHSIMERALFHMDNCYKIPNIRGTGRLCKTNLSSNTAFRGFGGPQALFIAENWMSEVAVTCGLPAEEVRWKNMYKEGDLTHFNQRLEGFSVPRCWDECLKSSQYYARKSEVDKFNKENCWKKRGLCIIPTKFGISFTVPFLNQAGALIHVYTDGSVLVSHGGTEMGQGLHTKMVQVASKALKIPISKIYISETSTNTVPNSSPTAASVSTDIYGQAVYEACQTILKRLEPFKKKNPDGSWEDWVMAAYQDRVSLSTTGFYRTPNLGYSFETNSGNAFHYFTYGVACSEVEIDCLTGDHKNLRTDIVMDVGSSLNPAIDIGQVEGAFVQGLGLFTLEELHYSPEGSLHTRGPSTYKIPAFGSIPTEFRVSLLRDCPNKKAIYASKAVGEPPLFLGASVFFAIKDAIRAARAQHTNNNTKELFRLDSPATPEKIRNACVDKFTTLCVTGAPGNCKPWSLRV

T1 sequence (P80457 whole entry): as the sequence (P80457 whole entry, looked up) above

Row | IC50 [1] | IC50 ([1]; read-out: IC50) [µM] | SMILES | also measured
1 | Not Active |  | O=C(N/N=C/c1ccc([N+](=O)[O-])cc1)c1ccncc1 [N'-(4-NITROBENZYLIDENE)ISONICOTINOHYDRAZIDE] | 
2 | Not Active |  | COc1ccc(/C=N/NC(=O)c2ccncc2)cc1OC [VERAZIDE] | 
3 |  | 0.96 | O=C(N/N=C/c1c(O)cc(O)cc1O)c1ccncc1 | Ki [2]: 0.82 µM; Activity (Rattus norvegicus [3]): 73.5 mAU; inhibition in vivo at 50 mg/kg (Rattus norvegicus [4]): 44%; Retention time (Rattus norvegicus [5]): 4.92 min
4 |  |  | O=C(O)c1cccnc1 [NIACIN] | IC50 [6]: 518 µM
5 | Not Active |  | COc1ccc(O)c(/C=N/NC(=O)c2ccncc2)c1 | 
6 |  | 264 | CCOc1cccc(/C=N/NC(=O)c2cccnc2)c1O | 
7 |  | 10 | O=C(N/N=C/c1ccc(O)c(O)c1)c1cccnc1 | Ki [2]: 7.27 µM; Activity (Rattus norvegicus [3]): 0.001 mAU; Retention time (Rattus norvegicus [5]): 4.9 min
8 | Not Active |  | COc1ccc(/C=N/NC(=O)c2cccnc2)cc1OC | 
9 |  | 198 | O=C(N/N=C/c1ccccc1Br)c1cccnc1 | 
10 |  | 180 | Cc1ccccc1/C=N/NC(=O)c1cccnc1 | 
11 |  | 175 | COc1cccc(/C=N/NC(=O)c2cccnc2)c1O | 
12 |  | 184 | O=C(N/N=C/c1ccc(O)cc1)c1cccnc1 | 
13 |  | 184 | O=C(N/N=C/c1cccc([N+](=O)[O-])c1)c1cccnc1 | 
14 | Not Active |  | O=C(N/N=C/c1ccc(O)cc1O)c1ccncc1 | 
15 | Not Active |  | O=C(N/N=C/c1ccc(Cl)cc1Cl)c1ccncc1 | 
16 | Not Active |  | CCOc1ccccc1/C=N/NC(=O)c1ccncc1 | 
17 | Not Active |  | CSc1ccc(/C=N/NC(=O)c2cccnc2)cc1 | 
18 | Not Active |  | COc1ccc(O)c(/C=N/NC(=O)c2cccnc2)c1 | 
19 |  | 21.1 | COc1cccc(/C=N/NC(=O)c2ccncc2)c1O | Ki [2]: 15 µM

Row | IC50 [1] | IC50 ([1]; read-out: IC50) [µM] | SMILES | also measured
20 | Not Active |  | CCOc1ccc(/C=N/NC(=O)c2ccncc2)cc1OCC | 
21 | Not Active |  | O=C(N/N=C/c1ccc(Cl)cc1Cl)c1cccnc1 | 
22 | Not Active |  | CN(C)c1ccc(/C=N/NC(=O)c2cccnc2)cc1 | 
23 |  | 195 | O=C(N/N=C/c1ccc(Cl)cc1)c1cccnc1 | 
24 | Not Active |  | O=C(N/N=C/c1ccccc1O)c1ccncc1 [SALINAZID] | 
25 | Not Active |  | O=C(N/N=C/c1ccccc1[N+](=O)[O-])c1cccnc1 | 
26 |  |  | Oc1ncnc2[nH]ncc12 [ALLOPURINOL] | Activity (Rattus norvegicus [3]): 166.3 mAU; inhibition in vivo at 50 mg/kg (Rattus norvegicus [4]): 100%; Retention time (Rattus norvegicus [5]): 4.93 min
27 | Not Active |  | COc1cccc(O)c1/C=N/NC(=O)c1cccnc1 | 
28 | Not Active |  | Cc1ccc(O)c(/C=N/NC(=O)c2cccnc2)c1 | 
29 |  | 179 | O=C(N/N=C/c1ccc(Cl)cc1)c1ccncc1 | 
30 |  | 174 | O=C(N/N=C/c1cccc([N+](=O)[O-])c1)c1ccncc1 | 
31 | Not Active |  | O=C(N/N=C/c1ccccc1[N+](=O)[O-])c1ccncc1 | 
32 | Not Active |  | O=C(N/N=C/c1ccccc1)c1ccncc1 [N'-BENZYLIDENE ISONICOTINOHYDRAZIDE] | 
33 |  | 174 | O=C(N/N=C/c1ccccc1F)c1cccnc1 | 
34 |  | 330 | CCOc1ccc(/C=N/NC(=O)c2ccncc2)cc1 | 
35 | Not Active |  | O=C(N/N=C/c1ccccc1Cl)c1ccncc1 | 
36 | Not Active |  | COc1ccc(/C=N/NC(=O)c2ccncc2)cc1O | 
37 |  | 242 | CCOc1ccc(/C=N/NC(=O)c2cccnc2)cc1 | 
38 | Not Active |  | O=C(N/N=C/c1ccc([N+](=O)[O-])cc1)c1cccnc1 | 

Row | IC50 [1] | IC50 ([1]; read-out: IC50) [µM] | SMILES | also measured
39 | Not Active |  | O=C(N/N=C/c1ccccc1F)c1ccncc1 | 
40 | Not Active |  | O=C(N/N=C/c1ccc(O)cc1)c1ccncc1 | 
41 | Not Active |  | CN(C)c1ccc(/C=N/NC(=O)c2ccncc2)cc1 [N'-(4-DIMETHYLAMINOBENZYLIDENE)ISONICOTINOHYDRAZIDE] | 
42 | Not Active |  | O=C(N/N=C/c1cccc(O)c1)c1cccnc1 | 
43 | Not Active |  | O=C(N/N=C/c1ccc(O)c(O)c1O)c1cccnc1 | 
44 |  | 206 | O=C(N/N=C/c1cccc(Cl)c1)c1ccncc1 [N'-(3-CHLOROBENZYLIDENE)ISONICOTINOHYDRAZIDE] | 
45 | Not Active |  | COc1ccc(/C=N/NC(=O)c2cccnc2)c(OC)c1OC | 
46 |  | 161 | O=C(N/N=C/c1cc(O)cc(O)c1)c1cccnc1 | 
47 |  | 205 | O=C(N/N=C/c1cccc(Cl)c1)c1cccnc1 | 
48 | Not Active |  | COc1ccccc1/C=N/NC(=O)c1cccnc1 | 
49 | Not Active |  | CSc1ccc(/C=N/NC(=O)c2ccncc2)cc1 | 
50 | Not Active |  | CCOc1ccc(/C=N/NC(=O)c2ccncc2)cc1O | 
51 | Not Active |  | CCOc1ccccc1/C=N/NC(=O)c1cccnc1 | 
52 | Not Active |  | O=C(N/N=C/c1cccc(O)c1)c1ccncc1 | 
53 |  | 211 | O=C(N/N=C/c1ccccc1)c1cccnc1 [NICOTINIC ACID BENZYLIDENE-HYDRAZIDE] | 
54 | Not Active |  | O=C(N/N=C/c1cc([N+](=O)[O-])ccc1Cl)c1ccncc1 | 
55 |  | 12.4 | O=C(N/N=C/c1ccc(O)c(O)c1)c1ccncc1 | Ki [2]: 15.5 µM; Activity (Rattus norvegicus [3]): 47.4 mAU; inhibition in vivo at 50 mg/kg (Rattus norvegicus [4]): 28%; Retention time (Rattus norvegicus [5]): 4.95 min
56 |  | 54.8 | CCOc1cccc(/C=N/NC(=O)c2ccncc2)c1O | Ki [2]: 51.3 µM
